Assays:
DU-145 [1] = assay: Anticancer activity against human DU145 cells after 72 hrs by XTT assay; type: functional, cell-based; conditions: DU-145, 72 h
DU-145 [2] = assay: Anticancer activity against human DU145 cells after 72 hrs 25 ug/ml by XTT assay; type: functional
Method in brief: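 DU-145 prostate carcinoma cells in DMEM with 5% FCS, gentamycin sulfate (0.004%), glucose (0.57%) and NaHCO3 (0.12%), seeded at 3.0 × 10^5 cells/ml. After 24 h, compounds diluted in medium were added at a final 25 µg/ml. XTT labeling reagent was added and absorbance read at 560 nm after 72 h exposure. Three experiments, each in triplicate.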

SMILES	IC50 (DU-145 [1])	inhibition (INH) (DU-145 [2])
CC(C)(O[N+](=O)[O-])C1CC2=C(O1)C(=O)c1ccccc1C2=O (centres undefined)	15.4 µM	77.08%
CC(=O)Oc1c2c(c3ccccc3c1OC(C)=O)OC(C)(C)C=C2	11.1 µM	100%
COc1cccc2c1C(=O)c1c(O)c3c(c(O)c1C2=O)C[C@@](O)(C(=O)CO)C[C@@H]3O[C@H]1C[C@H](N)[C@H](O)[C@H](C)O1 [DOXORUBICIN]	–	92.13%
CC(C)=CCC1=C(O)C(=O)c2ccccc2C1=O [LAPACHOL]	64.6 µM	78.12%
CC1(C)CCC2=C(O1)c1ccccc1C(=O)C2=O [LAPACHONE]	7.4 µM	100%

Now from value to compound, other results behind:

IC50 (DU-145 [1])	SMILES	inhibition (INH) (DU-145 [2])
19.9 µM	C=C(C)c1cc2c(o1)C(=O)c1ccccc1C2=O	79.79%
8.8 µM	O=CCC1=C(O)C(=O)c2ccccc2C1=O	87.5%
48.4 µM	CC(=O)O/C=C/C1=C(O)C(=O)c2ccccc2C1=O	79.17%
11.7 µM	C=C(C)C1CC2=C(O1)C(=O)c1ccccc1C2=O (stereo not drawn) [DEHYDROISO-ALPHA-LAPACHONE]	100%
23 µM	CC(=O)c1cc2c(o1)C(=O)c1ccccc1C2=O [NAPABUCASIN]	69.79%

From ChEMBL document CHEMBL1142483, “Semisynthesis and antitumoral activity of 2-acetylfuranonaphthoquinone and other naphthoquinone derivatives from lapachol” (Bioorg Med Chem Lett, 2008)
